Experimental data reported in ChEMBL document CHEMBL1156144, “Biaryl ethers as novel non-nucleoside reverse transcriptase inhibitors with improved potency against key mutant viruses” (J Med Chem, 2009).

What was measured:
[1] = test system: Human immunodeficiency virus; test: Antiviral activity against HIV with reverse transcriptase Y181C mutant assessed as inhibition of viral replication; assay type: functional, organism-based; conditions: Human immunodeficiency virus 1
[2] = test system: Human immunodeficiency virus; test: Antiviral activity against HIV with reverse transcriptase G190A mutant assessed as inhibition of viral replication; assay type: functional, organism-based; conditions: Human immunodeficiency virus 1
Rattus norvegicus [3] = test: AUC in Sprague-Dawley rat at 10 mg/kg, po; assay type: ADME, organism-based, Plasma; set-up: dose 10 mg/kg, route oral; conditions: in vivo
Canis familiaris [4] = test: Cardiotoxicity in conscious cardiovascular dog assessed as mean arterial pressure at 10 mg/kg, iv; assay type: toxicity, organism-based, Canis lupus familiaris, Heart; set-up: dose 10 mg/kg, route intravenous; conditions: in vivo
[5] = test system: Human immunodeficiency virus; test: Antiviral activity against HIV with reverse transcriptase Y181C mutant infected in human MT2 cells assessed as inhibition of viral replication measuring p24 level after 3 days in presence of 10% fetal bovine serum; assay type: functional; conditions: Human immunodeficiency virus 1, MT2, Serum, 72 h; read-out: CIC95
Outline: (§1)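 Multiple-cycle replication (Spread) assay in MT2 cells with H9IIIB-background mutant virus. Cells were infected overnight at moi ≈ 0.01 without compound, washed, then cultured 3 days across a range of compound concentrations in medium with 10% FBS. p24 was measured in supernatants. CIC95 is the lowest concentration inhibiting replication by ≥95%, reported as the geometric mean of ≥2 determinations.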

[6] = Half life in rhesus monkey at 1 mg/kg, iv; assay type: ADME, organism-based, Macaca mulatta; set-up: dose 1 mg/kg, route intravenous; conditions: in vivo
[7] = Oral bioavailability in Beagle dog at 1 mg/kg; assay type: ADME, organism-based, Canis lupus familiaris; conditions: in vivo
[8] = test system: Human immunodeficiency virus; test: Antiviral activity against HIV with reverse transcriptase V106A/G190A/F227L mutant assessed as inhibition of viral replication; assay type: functional, organism-based; conditions: Human immunodeficiency virus 1
[9] = Plasma concentration in rat at 100 mg/kg, po after 24 hrs; assay type: ADME, organism-based; set-up: dose 100 mg/kg, route oral
[10] = test system: Human immunodeficiency virus; test: Antiviral activity against HIV with reverse transcriptase L100I/K103N double mutant assessed as inhibition of viral replication; assay type: functional, organism-based; conditions: Human immunodeficiency virus 1
Canis familiaris [11] = test: Cardiotoxicity in conscious cardiovascular dog assessed as heart rate at 10 mg/kg, iv; assay type: toxicity, organism-based, Canis lupus familiaris; set-up: dose 10 mg/kg, route intravenous; conditions: in vivo
[12] = test system: Human immunodeficiency virus; test: Antiviral activity against HIV with reverse transcriptase K103N/Y181C double mutant infected in human MT2 cells assessed as inhibition of viral replication measuring p24 level after 3 days in presence of 10% fetal bovine serum; assay type: functional; conditions: Human immunodeficiency virus 1, MT2, Serum, 72 h; read-out: CIC95; outline: as §1
[13] = Clearance in Beagle dog at 0.5 mg/kg, iv; assay type: ADME, organism-based, Canis lupus familiaris; set-up: dose 0.5 mg/kg, route intravenous; conditions: in vivo
[14] = test system: Human immunodeficiency virus; test: Antiviral activity against HIV with reverse transcriptase G190S mutant assessed as inhibition of viral replication; assay type: functional, organism-based; conditions: Human immunodeficiency virus 1
[15] = test system: Human immunodeficiency virus; test: Antiviral activity against HIV with reverse transcriptase K101E/G190A double mutant assessed as inhibition of viral replication; assay type: functional, organism-based; conditions: Human immunodeficiency virus 1
[16] = test system: Human immunodeficiency virus; test: Antiviral activity against HIV with reverse transcriptase MDRC4 mutant assessed as inhibition of viral replication; assay type: functional, organism-based; conditions: Human immunodeficiency virus 1
[17] = test system: Human immunodeficiency virus; test: Antiviral activity against wild type HIV H9-3B infected in human MT2 cells assessed as inhibition of viral replication measuring p24 level after 3 days in presence of 50% normal human serum; assay type: functional; conditions: Human immunodeficiency virus 1, H9-3B, 72 h, read-out: CIC95
Outline: (§2)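 Multiple-cycle spread assay in MT2 cells with wild-type H9IIIB virus. Cells were infected overnight at moi ≈ 0.01 without compound, washed, then cultured 3 days across varying compound concentrations in RPMI 1640 with 10% FBS or 50% NHS. p24 was measured in supernatants. CIC95 is the lowest concentration inhibiting replication ≥95%, as the geometric mean of ≥2 determinations.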

[18] = test system: Human immunodeficiency virus; test: Antiviral activity against HIV with reverse transcriptase K103N/Y181C/G190A mutant assessed as inhibition of viral replication; assay type: functional, organism-based; conditions: Human immunodeficiency virus 1
Rhesus monkey = test: AUC in rhesus monkey at 5 mg/kg, po; assay type: ADME, organism-based, Macaca mulatta, Plasma; set-up: dose 5 mg/kg, route oral; conditions: in vivo
[19] = Half life in Sprague-Dawley rat at 2 mg/kg, iv; assay type: ADME, organism-based; set-up: dose 2 mg/kg, route intravenous; conditions: in vivo
[20] = test system: Human immunodeficiency virus; test: Antiviral activity against HIV with reverse transcriptase K103N mutant infected in human MT2 cells assessed as inhibition of viral replication measuring p24 level after 3 days in presence of 10% fetal bovine serum; assay type: functional; conditions: Human immunodeficiency virus 1, MT2, Serum, 72 h; read-out: CIC95; outline: as §1
[21] = test system: Human immunodeficiency virus; test: Antiviral activity against HIV with reverse transcriptase Y181C/G190A double mutant assessed as inhibition of viral replication; assay type: functional, organism-based; conditions: Human immunodeficiency virus 1
[22] = target: Human immunodeficiency virus type 1 reverse transcriptase (Human immunodeficiency virus 1, UniProt Q72547, K103N); test: Inhibition of RNA-dependent DNA polymerase activity of recombinant HIV reverse transcriptase K103N mutant assessed as BrdU incorporation by standard ECL assay
[23] = test system: Human immunodeficiency virus; test: Antiviral activity against HIV with reverse transcriptase Y188L mutant assessed as inhibition of viral replication; assay type: functional, organism-based; conditions: Human immunodeficiency virus 1
[24] = Volume of distribution in Sprague-Dawley rat at 2 mg/kg, iv; assay type: ADME, organism-based; set-up: dose 2 mg/kg, route intravenous; conditions: in vivo
Canis familiaris [25] = test: Cardiotoxicity in conscious cardiovascular dog assessed as electrocardiogram at 10 mg/kg, iv; assay type: toxicity, organism-based, Canis lupus familiaris, Heart; set-up: dose 10 mg/kg, route intravenous; conditions: in vivo
Cytochrome P450 2D6 = Cytochrome P450 2D6 (Homo sapiens, UniProt P10635); test: Inhibition of CYP2D6; assay type: ADME
[26] = test system: Human immunodeficiency virus; test: Antiviral activity against HIV with reverse transcriptase K103N/P225H double mutant assessed as inhibition of viral replication; assay type: functional, organism-based; conditions: Human immunodeficiency virus 1
[27] = test system: Human immunodeficiency virus; test: Antiviral activity against HIV with reverse transcriptase K103N mutant assessed as inhibition of viral replication; assay type: functional, organism-based; conditions: Human immunodeficiency virus 1
[28] = test system: Human immunodeficiency virus; test: Antiviral activity against HIV with reverse transcriptase K101E/Y181C/G190A mutant assessed as inhibition of viral replication; assay type: functional, organism-based; conditions: Human immunodeficiency virus 1
[29] = Clearance in rhesus monkey at 1 mg/kg, iv; assay type: ADME, organism-based, Macaca mulatta; set-up: dose 1 mg/kg, route intravenous; conditions: in vivo
[30] = Half life in Beagle dog at 0.5 mg/kg, iv; assay type: ADME, organism-based, Canis lupus familiaris; set-up: dose 0.5 mg/kg, route intravenous; conditions: in vivo
Canis familiaris [31] = test: AUC in Beagle dog at 1 mg/kg, po; assay type: ADME, organism-based, Canis lupus familiaris, Plasma; set-up: dose 1 mg/kg, route oral; conditions: in vivo
Rattus norvegicus [32] = test: AUC in Sprague-Dawley rat at 2 mg/kg, iv; assay type: ADME, organism-based, Plasma; set-up: dose 2 mg/kg, route intravenous; conditions: in vivo
[33] = Volume of distribution in Beagle dog at 0.5 mg/kg, iv; assay type: ADME, organism-based, Canis lupus familiaris; set-up: dose 0.5 mg/kg, route intravenous; conditions: in vivo
[34] = test system: Human immunodeficiency virus; test: Antiviral activity against wild type HIV H9-3B infected in human MT2 cells assessed as inhibition of viral replication measuring p24 level after 3 days in presence of 10% fetal bovine serum; assay type: functional; conditions: Human immunodeficiency virus 1, MT2, Serum; read-out: CIC95; outline: as §2
[35] = test system: Human immunodeficiency virus; test: Antiviral activity against HIV with reverse transcriptase L100I mutant assessed as inhibition of viral replication; assay type: functional, organism-based; conditions: Human immunodeficiency virus 1
[36] = Oral bioavailability in rhesus monkey at 5 mg/kg; conditions: in vivo
[37] = Inhibition of RNA-dependent DNA polymerase activity of wild type HIV reverse transcriptase assessed as BrdU incorporation by standard ECL assay; set-up: species or system Human immunodeficiency virus
Outline: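 Purified recombinant wild-type RT polymerase activity was measured using a 500-nt heteropolymeric RNA template and a biotinylated DNA primer. BrdU incorporation was detected with a ruthenylated anti-BrdU antibody by electrochemiluminescence. Ki is the geometric mean of at least two determinations, each within 25% of the mean.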

[38] = test system: Human immunodeficiency virus; test: Antiviral activity against HIV with reverse transcriptase K103N/Y181C double mutant assessed as inhibition of viral replication; assay type: functional, organism-based; conditions: Human immunodeficiency virus 1
[39] = Oral bioavailability in Sprague-Dawley rat at 10 mg/kg; assay type: ADME, organism-based; conditions: in vivo
Cytochrome P450 3A4 = Cytochrome P450 3A4 (Homo sapiens, UniProt P08684); test: Inhibition of CYP3A4; assay type: ADME
[40] = Clearance in Sprague-Dawley rat at 2 mg/kg, iv; assay type: ADME, organism-based; set-up: dose 2 mg/kg, route intravenous; conditions: in vivo
[41] = test system: Human immunodeficiency virus; test: Antiviral activity against HIV with reverse transcriptase K103N/G190A double mutant assessed as inhibition of viral replication; assay type: functional, organism-based; conditions: Human immunodeficiency virus 1
[42] = Volume of distribution in rhesus monkey at 1 mg/kg, iv; assay type: ADME, organism-based, Macaca mulatta; set-up: dose 1 mg/kg, route intravenous; conditions: in vivo
[43] = test system: Human immunodeficiency virus; test: Antiviral activity against HIV with reverse transcriptase CNDO mutant assessed as inhibition of viral replication; assay type: functional, organism-based; conditions: Human immunodeficiency virus 1

Chain of Cytochrome P450 2D6 (P10635 whole entry): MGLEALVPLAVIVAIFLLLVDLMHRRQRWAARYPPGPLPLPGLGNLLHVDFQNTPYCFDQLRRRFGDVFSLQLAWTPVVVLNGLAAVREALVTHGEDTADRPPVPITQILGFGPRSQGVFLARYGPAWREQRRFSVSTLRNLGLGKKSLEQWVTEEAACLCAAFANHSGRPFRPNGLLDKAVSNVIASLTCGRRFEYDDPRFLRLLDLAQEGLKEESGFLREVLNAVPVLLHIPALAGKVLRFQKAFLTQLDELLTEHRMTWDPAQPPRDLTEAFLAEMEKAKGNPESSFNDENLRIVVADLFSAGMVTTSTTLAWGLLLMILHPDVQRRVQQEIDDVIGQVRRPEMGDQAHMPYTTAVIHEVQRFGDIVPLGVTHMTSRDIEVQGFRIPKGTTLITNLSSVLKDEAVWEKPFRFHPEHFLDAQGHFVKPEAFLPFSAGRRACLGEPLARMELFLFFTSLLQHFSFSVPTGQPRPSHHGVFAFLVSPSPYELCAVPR
Chain of Cytochrome P450 3A4 (P08684 whole entry): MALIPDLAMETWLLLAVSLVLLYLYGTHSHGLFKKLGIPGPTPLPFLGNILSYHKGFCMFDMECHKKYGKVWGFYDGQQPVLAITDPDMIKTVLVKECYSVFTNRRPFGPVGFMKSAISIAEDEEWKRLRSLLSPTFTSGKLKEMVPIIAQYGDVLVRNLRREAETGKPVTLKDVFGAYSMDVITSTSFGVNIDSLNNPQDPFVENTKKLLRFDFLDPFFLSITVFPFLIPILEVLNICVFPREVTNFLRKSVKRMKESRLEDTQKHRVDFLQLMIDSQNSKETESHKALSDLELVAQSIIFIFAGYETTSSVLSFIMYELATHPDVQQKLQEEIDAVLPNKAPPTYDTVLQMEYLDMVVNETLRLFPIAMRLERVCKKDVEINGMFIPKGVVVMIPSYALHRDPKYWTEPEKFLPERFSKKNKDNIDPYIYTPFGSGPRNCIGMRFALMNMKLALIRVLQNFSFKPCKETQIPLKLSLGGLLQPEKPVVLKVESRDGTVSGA

Compound `N#Cc1cc(Cl)cc(Oc2cc(OCc3n[nH]c4nc(N)ccc34)cc(F)c2Cl)c1` has an IC50 [1] of 2.2 nM, an IC50 [2] of 2 nM and an AUC (Rattus norvegicus [3]) of 18 µM. For the same compound, the Activity (Canis familiaris [4]) was “Non-toxic”, the IC95 [5] was 14 nM and the half-life [6] was 4.2 h. It also gave a bioavailability [7] of 63%, an IC50 [8] of over 1000 nM and an AUC at 24 h [9] of 180 µM·h. The IC50 [10] was 112 nM, the Activity (Canis familiaris [11]) was “Non-toxic” and the IC95 [12] was 62 nM. For the same compound, the clearance [13] was 4 mL/min/kg, the IC50 [14] was 37.3 nM and the IC50 [15] was 3.4 nM. For the same compound, the IC50 [16] was 6.4 nM, the IC95 [17] was 69 nM and the IC50 [18] was 84.3 nM. The AUC (Rhesus monkey) was 1.7 µM, the half-life [19] was 4.6 h and the IC95 [20] was 18 nM. The IC50 [21] was 4.3 nM, the Ki [22] was 0.4 nM and the IC50 [23] was 326 nM. For the same compound, the Vd [24] was 3.5 L/kg, the Activity (Canis familiaris [25]) was “Non-toxic” and the IC50 (Cytochrome P450 2D6) was 47400 nM. The IC50 [26] was 3.3 nM, the IC50 [27] was 3.3 nM and the IC50 [28] was 19.2 nM. It also gave a clearance [29] of 15 mL/min/kg, a half-life [30] of 7 h and an AUC (Canis familiaris [31]) of 6 µM. The AUC (Rattus norvegicus [32]) was 7.4 µM, the Vd [33] was 2.3 L/kg and the IC95 [34] was 8 nM. The IC50 [35] was 0.6 nM, the bioavailability [36] was 13% and the Ki [37] was 0.1 nM. The IC50 [38] was 184 nM, the bioavailability [39] was 49% and the IC50 (Cytochrome P450 3A4) was 4400 nM. It also gave a clearance [40] of 10 mL/min/kg, an IC50 [41] of 9.6 nM and a Vd [42] of 3.6 L/kg. For the same compound, the IC50 [43] was 1.1 nM.
